Experimental data: ChEMBL document CHEMBL4038284, “Synthesis of novel quinoline-based 4,5-dihydro-1H-pyrazoles as potential anticancer, antifungal, antibacterial and antiprotozoal agents” (Eur J Med Chem, 2017)
Converted amounts (≈) assume the structure as drawn.

What was measured:
[1] = tested on: Klebsiella pneumoniae; experiment: Antibacterial activity against ESBL positive Klebsiella pneumoniae ATCC 700603 after 24 hrs by resazurin dye based microdilution assay; assay type: functional; details: Klebsiella pneumoniae, 700603, 24 h
Procedure, shortened: (§1)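 MIC taken as the lowest concentration giving visible inhibition and/or by resazurin (1 mg/mL). Gentamicin was the control. Run in duplicate, repeated at least three times.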

[2] = tested on: Klebsiella pneumoniae; experiment: Antibacterial activity against carbapenemase positive Klebsiella pneumoniae BAA 1705 after 24 hrs by resazurin dye based microdilution assay; assay type: functional; details: BAA 1705, 24 h; procedure, shortened: as §1
[3] = tested on: Leishmania panamensis; experiment: Antileshmanial activity against EpiR/GFP fused Leishmania panamensis MHOM/CO/87/UA140 intracellular amastigotes infected in human […] cells after 72 hrs by flow cytometric method; assay type: functional, cell-based; details: MHOM/CO/87/UA140, 72 h
Procedure, shortened: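 PMA-treated U-937 cells (3 × 10^5 cells/mL) infected with stationary-phase GFP L. panamensis promastigotes (15:1), 3 h at 34 °C, then washed. After 24 h, compounds added at 50, 12.5, 3.125 and 0.78 µg/mL for 72 h at 37 °C. EC50 by Probit; triplicate, two experiments.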

[4] = tested on: Candida albicans; experiment: Antifungal activity against Candida albicans ATCC 10231 incubated for 48 hrs under dark condition by broth microdilution method; assay type: functional; details: ATCC 10231, 48 h
Procedure, shortened: (§2)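 CLSI M27-A3 broth microdilution in RPMI-1640, DMSO ≤1%, compounds at 250-0.98 µg/mL final. Inoculum 1-5 × 10^3 CFU/mL. Incubated 48 h at 30 °C in a moist dark chamber, read at OD405. MIC80 and MIC50 taken from % inhibition dose-response curves (mean ± SEM, triplicate). Amphotericin B was the positive control.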

[5] = tested on: Cryptococcus neoformans; experiment: Antifungal activity against Cryptococcus neoformans ATCC 32264 incubated for 48 hrs under dark condition by broth microdilution method; assay type: functional; details: ATCC 32264, 48 h; procedure, shortened: as §2
[6] = tested on: Candida albicans; experiment: Growth inhibition of Candida albicans ATCC 10231 at 250 ug/ml incubated for 48 hrs under dark condition by broth microdilution method relative to control; assay type: functional; details: ATCC 10231, 48 h, read-out: GI
Procedure, shortened: (§3)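 CLSI M27-A3 broth microdilution in RPMI-1640, DMSO ≤1%. Inoculum 1-5 × 10^3 CFU/mL. Incubated 48 h at 30 °C, dark. % inhibition = 100 − (OD405 test − sterility control)/(OD405 growth control − sterility control), with growth and sterility control wells. Triplicate.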

[7] = tested on: Candida albicans; experiment: Growth inhibition of Candida albicans ATCC 10231 at 125 ug/ml incubated for 48 hrs under dark condition by broth microdilution method relative to control; assay type: functional; details: ATCC 10231, 48 h, read-out: GI; procedure, shortened: as §3
[8] = tested on: Candida albicans; experiment: Growth inhibition of Candida albicans ATCC 10231 at 62.5 ug/ml incubated for 48 hrs under dark condition by broth microdilution method relative to control; assay type: functional; details: ATCC 10231, 48 h, read-out: GI; procedure, shortened: as §3
[9] = tested on: Candida albicans; experiment: Growth inhibition of Candida albicans ATCC 10231 at 31.25 ug/ml incubated for 48 hrs under dark condition by broth microdilution method relative to control; assay type: functional; details: ATCC 10231, 48 h, read-out: GI; procedure, shortened: as §3
[10] = tested on: Candida albicans; experiment: Growth inhibition of Candida albicans ATCC 10231 at 15.62 ug/ml incubated for 48 hrs under dark condition by broth microdilution method relative to control; assay type: functional; details: ATCC 10231, 48 h, read-out: GI; procedure, shortened: as §3
[11] = tested on: Candida albicans; experiment: Growth inhibition of Candida albicans ATCC 10231 at 7.8 ug/ml incubated for 48 hrs under dark condition by broth microdilution method relative to control; assay type: functional; details: ATCC 10231, 48 h, read-out: GI; procedure, shortened: as §3
[12] = tested on: Candida albicans; experiment: Growth inhibition of Candida albicans ATCC 10231 at 3.4 ug/ml incubated for 48 hrs under dark condition by broth microdilution method relative to control; assay type: functional; details: ATCC 10231, 48 h, read-out: GI
[13] = tested on: Cryptococcus neoformans; experiment: Growth inhibition of Cryptococcus neoformans ATCC 32264 at 250 ug/ml incubated for 48 hrs under dark condition by broth microdilution method relative to control; assay type: functional; details: ATCC 32264, 48 h, read-out: GI; procedure, shortened: as §3
[14] = tested on: Cryptococcus neoformans; experiment: Growth inhibition of Cryptococcus neoformans ATCC 32264 at 125 ug/ml incubated for 48 hrs under dark condition by broth microdilution method relative to control; assay type: functional; details: ATCC 32264, 48 h, read-out: GI; procedure, shortened: as §3
[15] = tested on: Cryptococcus neoformans; experiment: Growth inhibition of Cryptococcus neoformans ATCC 32264 at 62.5 ug/ml incubated for 48 hrs under dark condition by broth microdilution method relative to control; assay type: functional; details: ATCC 32264, 48 h, read-out: GI; procedure, shortened: as §3
[16] = tested on: Cryptococcus neoformans; experiment: Growth inhibition of Cryptococcus neoformans ATCC 32264 at 31.25 ug/ml incubated for 48 hrs under dark condition by broth microdilution method relative to control; assay type: functional; details: ATCC 32264, 48 h, read-out: GI; procedure, shortened: as §3
[17] = tested on: Cryptococcus neoformans; experiment: Growth inhibition of Cryptococcus neoformans ATCC 32264 at 15.62 ug/ml incubated for 48 hrs under dark condition by broth microdilution method relative to control; assay type: functional; details: ATCC 32264, 48 h, read-out: GI; procedure, shortened: as §3
[18] = tested on: Cryptococcus neoformans; experiment: Growth inhibition of Cryptococcus neoformans ATCC 32264 at 7.8 ug/ml incubated for 48 hrs under dark condition by broth microdilution method relative to control; assay type: functional; details: ATCC 32264, 48 h, read-out: GI; procedure, shortened: as §3
[19] = tested on: Cryptococcus neoformans; experiment: Growth inhibition of Cryptococcus neoformans ATCC 32264 at 3.4 ug/ml incubated for 48 hrs under dark condition by broth microdilution method relative to control; assay type: functional; details: ATCC 32264, 48 h, read-out: GI
[20] = tested on: Staphylococcus aureus; experiment: Antibacterial activity against methicillin-sensitive Staphylococcus aureus ATCC 25923 after 24 hrs by resazurin dye based microdilution assay; assay type: functional; details: ATCC 25923, 24 h; procedure, shortened: as §1
[21] = tested on: Staphylococcus aureus; experiment: Antibacterial activity against methicillin-resistant Staphylococcus aureus ATCC 43300 after 24 hrs by resazurin dye based microdilution assay; assay type: functional; details: ATCC 43300, 24 h
Procedure, shortened: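 Broth microdilution in Mueller Hinton broth, inoculum 5 × 10^5 – 8 × 10^5. Compound stocks diluted in MHB with 5% DMSO and 0.1% Tween 80. Incubation 24 h at 35-37 °C. MIC is the lowest concentration with visible growth inhibition and/or by resazurin (1 mg/mL) read-out. Gentamicin as control. Run in duplicate, replicated at least three times.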

[22] = tested on: Staphylococcus aureus; experiment: Antibacterial activity against vancomycin-intermediate Staphylococcus aureus after 24 hrs by resazurin dye based microdilution assay; assay type: functional; procedure, shortened: as §1
[23] = tested on: Escherichia coli; experiment: Antibacterial activity against Escherichia coli ATCC 25922 after 24 hrs by resazurin dye based microdilution assay; assay type: functional; details: ATCC 25922, 24 h; procedure, shortened: as §1
[24] = tested on: Pseudomonas aeruginosa; experiment: Antibacterial activity against Pseudomonas aeruginosa ATCC 27853 after 24 hrs by resazurin dye based microdilution assay; assay type: functional; details: ATCC 27853, 24 h; procedure, shortened: as §1
[25] = tested on: Neisseria gonorrhoeae; experiment: Antibacterial activity against beta lactamase positive Neisseria gonorrhoeae ATCC 31426 by oxidase test; assay type: functional
Procedure, shortened: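 Agar dilution MIC on GC agar with 1% isovitalex containing increasing compound concentrations. Plates inoculated with about 1×10^4 CFU (5 µL). MIC is the lowest concentration that inhibited growth, with growth confirmed by oxidase test. Run in duplicate, repeated at least three times.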

[26] = tested on: Plasmodium falciparum; experiment: Antiplasmodial activity against chloroquine-sensitive Plasmodium falciparum 3D7 assessed as reduction in parasitic LDH activity after 48 hrs by Malstat reagent based […] method; assay type: functional; details: 3D7, 48 h
Procedure, shortened: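 Unsynchronized P. falciparum 3D7 at 0.5% parasitemia and 1% hematocrit in RPMI with 3% Albumax II. Exposed to 100, 25, 6.25 and 1.56 µg/mL for 48 h at 37 °C under 90% N2/5% CO2/5% O2. After three freeze-thaw cycles, LDH measured with Malstat and NBT/PES, 1 h in the dark, read at 650 nm. IC50 by Probit; triplicate, ≥2 experiments.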

[27] = tested on: U-937; experiment: Cytotoxicity against human U937 cells after 72 hrs by MTT assay; assay type: cell-based; details: u-937, 72 h
Procedure, shortened: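 Exponentially growing U-937 at 1 × 10^5 cells/mL in RPMI-1640 with 10% FBS were exposed to 200, 50, 12.5 and 3.125 µg/mL for 72 h at 37 °C, 5% CO2. MTT for 3 h, stopped with isopropanol/SDS, formazan read at 570 nm, blank-corrected. LC50 by Probit from % viability against untreated cells. Triplicate, at least two independent experiments.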

[28] = tested on: Trypanosoma cruzi; experiment: Antitrypanosomal activity against Trypanosoma cruzi Tulahuen intracellular amastigote harboring LacZ infected in human U937 cells after 72 hrs by CPRG/Nonidet reagent based spectrophotometric method; assay type: functional, cell-based; details: U-937, 72 h
Procedure, shortened: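 U-937 cells at 2.5 × 10^5 cells/mL in RPMI-1640 with 10% serum and 0.1 µg/mL PMA were infected with β-galactosidase-transfected Tulahuen epimastigotes at 5 parasites per cell. Infected cells were exposed to 50, 12.5, 3.125 and 0.78 µg/mL for 72 h. CPRG (100 uM) and 0.1% Nonidet P-40 were added for 3 h, read at 570 nm. EC50 by Probit. Triplicate, at least two experiments; benznidazole as reference.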

Structure (SMILES)	MIC [1] [µg/mL]	MIC [2] [µg/mL]	EC50 [3] [µg/mL]	MIC50 [4] [µg/mL]	MIC80 [4] [µg/mL]	MIC50 [5] [µg/mL]	MIC80 [5] [µg/mL]	inhibition of growth at 250 µg/mL [6] [%]	inhibition of growth at 125 µg/mL [7] [%]	inhibition of growth at 62.5 µg/mL [8] [%]	inhibition of growth at 31.25 µg/mL [9] [%]	inhibition of growth at 15.62 µg/mL [10] [%]	inhibition of growth at 7.8 µg/mL [11] [%]	inhibition of growth at 3.4 µg/mL [12] [%]	inhibition of growth at 250 µg/mL [13] [%]	inhibition of growth at 125 µg/mL [14] [%]	inhibition of growth at 62.5 µg/mL [15] [%]	inhibition of growth at 31.25 µg/mL [16] [%]	inhibition of growth at 15.62 µg/mL [17] [%]	inhibition of growth at 7.8 µg/mL [18] [%]	further results
CC(=O)N1N=C(c2ccccc2)CC1c1cccc(Nc2ccnc3cc(Cl)ccc23)c1 (stereo not given)	> 1000	> 1000	3.67 (≈ 8.32 µM)	250 (≈ 567 µM)	≥ 250	250 (≈ 567 µM)	≥ 250	53.3	27.5	23.1	21.2	19.8	10.5	5.28	69.2	41.9	12.8	12.3	12.2	8.77	inhibition of growth at 3.4 µg/mL [19]: 0%; MIC [20]: > 1000 µg/mL; MIC [21]: > 1000 µg/mL; MIC [22]: > 1000 µg/mL; MIC [23]: > 1000 µg/mL; MIC [24]: > 1000 µg/mL; MIC [25]: > 1000 µg/mL; EC50 [26]: 12.7 µg/mL (≈ 28.7 µM); LC50 [27]: 5.8 µg/mL (≈ 13.2 µM); EC50 [28]: 4.26 µg/mL (≈ 9.66 µM)
Cc1ccc(C2=NN(c3ccc(Cl)cc3)C(c3cccc(Nc4ccnc5cc(Cl)ccc45)c3)C2)cc1 (stereo not given)	> 1000	> 1000	49.4 (≈ 94.4 µM)	≥ 250	≥ 250	≥ 250	≥ 250	36.5	16.2	13.1	8.37	7.27	5.67	0	22.8	15.9	12.9	10.9	6.99	6.57	inhibition of growth at 3.4 µg/mL [19]: 0%; MIC [20]: > 1000 µg/mL; MIC [21]: > 1000 µg/mL; MIC [22]: > 1000 µg/mL; MIC [23]: > 1000 µg/mL; MIC [24]: > 1000 µg/mL; MIC [25]: > 1000 µg/mL; EC50 [26]: 13.7 µg/mL (≈ 26.2 µM); LC50 [27]: > 200 µg/mL; EC50 [28]: 21.9 µg/mL (≈ 41.9 µM)
COc1cc(C2=NN(C=O)C(c3cccc(Nc4ccnc5cc(Cl)ccc45)c3)C2)cc(OC)c1OC (stereo not given)	> 1000	> 1000	6.79 (≈ 13.1 µM)	≥ 250	≥ 250	≥ 250	≥ 250	43.9	26.7	23.7	19.7	19.6	5.72	5.34	0	0	0	0	0	0	inhibition of growth at 3.4 µg/mL [19]: 0%; MIC [20]: > 1000 µg/mL; MIC [21]: > 1000 µg/mL; MIC [22]: > 1000 µg/mL; MIC [23]: > 1000 µg/mL; MIC [24]: > 1000 µg/mL; MIC [25]: > 1000 µg/mL; EC50 [26]: 24.3 µg/mL (≈ 47 µM); LC50 [27]: 17.4 µg/mL (≈ 33.7 µM); EC50 [28]: 7.22 µg/mL (≈ 14 µM)
